ChEMBL document CHEMBL1177765, “Synthesis and biological evaluation of new cytotoxic azanaphthoquinone pyrrolo-annelated derivatives” (Bioorg Med Chem Lett, 2010)
≈ marks a conversion by molar mass, not a printed value. Calls of active or inactive are those of the source. The rule behind the calls is not given here.

What was measured:
[1] = Cytotoxicity against human RKOp27IND cells after 48 hrs by XTT assay; type: functional, cell-based
[2] = Cytotoxicity against human RKOp27 cells after 48 hrs by XTT assay; type: functional, cell-based; conditions: RKOp27, 48 h
Procedure, shortened: (§1)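 XTT assay of cell proliferation after 48 h exposure. EC50 is the concentration giving 50% inhibition, fitted by nonlinear regression to data from at least two independent assays.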

NCI-H460 [3] = test: Cytotoxicity against human NCI-H460 cells after 48 hrs by XTT assay; type: functional, cell-based; conditions: NCI-H460, 48 h; procedure, shortened: as §1
SK-OV-3 [4] = test: Cytotoxicity against human SKOV3 cells after 48 hrs by XTT assay; type: functional, cell-based; conditions: SK-OV-3, 48 h; procedure, shortened: as §1
[5] = Cytotoxicity against human KB/HeLa cells after 48 hrs by XTT assay; type: functional, cell-based; procedure, shortened: as §1
SF-268 [6] = test: Cytotoxicity against human SF268 cells after 48 hrs by XTT assay; type: functional, cell-based; conditions: SF-268, 48 h; procedure, shortened: as §1
SK-OV-3 [7] = test: Cytotoxicity against human SKOV3 cells at 3.16 ug/mL after 48 hrs by XTT assay; type: functional; conditions: SK-OV-3, 48 h
SF-268 [8] = test: Cytotoxicity against human SF268 cells at 3.16 ug/mL after 48 hrs by XTT assay; type: functional; conditions: SF-268, 48 h
[9] = Cytotoxicity against human RKOp27IND cells at 3.16 ug/mL after 48 hrs by XTT assay; type: functional
[10] = Cytotoxicity against human KB/HeLa cells at 3.16 ug/mL after 48 hrs by XTT assay; type: functional
[11] = Cytotoxicity against human RKOp27 cells at 3.16 ug/mL after 48 hrs by XTT assay; type: functional; conditions: RKOp27, 48 h
NCI-H460 [12] = test: Cytotoxicity against human NCI-H460 cells at 3.16 ug/mL after 48 hrs by XTT assay; type: functional; conditions: NCI-H460, 48 h
[13] = Cell cycle arrest in human RKOp27 cells assessed as accumulation at G2/M phase; type: functional, cell-based
[14] = Cell cycle arrest in human RKOp27IND cells assessed as accumulation at G2/M phase; type: functional, cell-based
Nucleic Acid = test: Binding affinity to DNA at 125 uM; type: nucleic-acid assay
Procedure, shortened: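 UV-absorbance DNA intercalation assay. Stocks up to 5 mM were made in 5% (v:v) DMSO or methanol, then diluted stepwise in pH 7 buffer (5 mM NaH2PO4, 5 mM Na2HPO4, 70 mM NaCl) to give absorbance maximum about 1–2. Spectra were read from 350 to 600 nm with or without 2 mg/ml calf thymus DNA. Acridine orange was the reference.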

Structure (SMILES)	EC50 [1] [µg/mL]	EC50 [2] [µg/mL]	EC50 (NCI-H460 [3]) [µg/mL]	EC50 (SK-OV-3 [4]) [µg/mL]	EC50 [5] [µg/mL]	EC50 (SF-268 [6]) [µg/mL]	inhibition at 3.16 µg/mL (SK-OV-3 [7]) [%]	inhibition at 3.16 µg/mL (SF-268 [8]) [%]	inhibition at 3.16 µg/mL [9] [%]	inhibition at 3.16 µg/mL [10] [%]	inhibition at 3.16 µg/mL [11] [%]	inhibition at 3.16 µg/mL (NCI-H460 [12]) [%]	Activity [13]	Activity [14]	Activity (Nucleic Acid)
CN(C)CCCn1ccc2c1C(=O)c1ccncc1C2=O	3 (≈ 10.6 µM)	3 (≈ 10.6 µM)	3 (≈ 10.6 µM)	3 (≈ 10.6 µM)	3 (≈ 10.6 µM)	3 (≈ 10.6 µM)	–	–	–	–	–	–	–	–	–
CN(C)CCn1ccc2c1C(=O)c1ccncc1C2=O	3 (≈ 11.1 µM)	3 (≈ 11.1 µM)	3 (≈ 11.1 µM)	3 (≈ 11.1 µM)	3 (≈ 11.1 µM)	3 (≈ 11.1 µM)	–	–	–	–	–	–	–	–	–
CN(C)CCCn1ccc2c1C(=O)c1cncnc1C2=O	0.44 (≈ 1.55 µM)	0.246 (≈ 0.865 µM)	0.177 (≈ 0.623 µM)	0.452 (≈ 1.59 µM)	0.28 (≈ 0.985 µM)	0.198 (≈ 0.696 µM)	–	–	–	–	–	–	–	–	–
CN(C)CCn1ccc2c1C(=O)c1nccnc1C2=O	2.97 (≈ 11 µM)	1.19 (≈ 4.42 µM)	1.12 (≈ 4.15 µM)	3 (≈ 11.1 µM)	1.37 (≈ 5.06 µM)	2.7 (≈ 9.99 µM)	–	–	–	–	–	–	–	–	–
CN(C)CCCn1ccc2c1C(=O)c1ncccc1C2=O	–	–	–	–	–	–	< 50	< 50	< 50	< 50	< 50	< 50	–	–	–
CN(C)CCn1ccc2c1C(=O)c1cccnc1C2=O	–	–	–	–	–	–	< 50	< 50	< 50	< 50	< 50	< 50	–	–	–
CN(C)CCCn1ccc2c1C(=O)c1cccnc1C2=O	–	–	–	–	–	–	< 50	< 50	< 50	< 50	< 50	< 50	–	–	–
CN(C)CCn1ccc2c1C(=O)c1cncnc1C2=O	0.377 (≈ 1.39 µM)	0.173 (≈ 0.64 µM)	0.082 (≈ 0.303 µM)	0.239 (≈ 0.884 µM)	0.173 (≈ 0.64 µM)	0.107 (≈ 0.396 µM)	–	–	–	–	–	–	inactive	inactive	inactive
CN(C)CCn1ccc2c1C(=O)c1ncccc1C2=O	–	–	–	–	–	–	< 50	< 50	< 50	< 50	< 50	< 50	–	–	–
CN(C)CCCn1ccc2c1C(=O)c1nccnc1C2=O	–	–	–	–	–	–	< 50	< 50	< 50	< 50	< 50	< 50	–	–	–
